# In ChEMBL document CHEMBL3421564, “Synthesis and biological evaluation of indolyl-pyridinyl-propenones having either methuosis or microtubule disruption activity” (2015):
# The source made the active and inactive calls. No cut-off for these calls is given here.
# Key:
# [1] = biological target: T1, Tubulin (Homo sapiens) (UniProt P68371+Q9H4B7+P0DPH7+P68366+Q13509+Q71U36+P04350+Q3ZCM7+P07437+P68363+Q9BQE3+Q6PEY2+Q13885+Q9BVA1+Q9BUF5); assay: Inhibition of tubulin polymerization in human U251 cells at 0.1 uM after 4 hrs by immunoblot analysis; assay type: cell-based; conditions: U-251
# How it was run: (§1)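 Seeded at 1.4 × 10^6 cells per 10 cm dish and treated one day later for 4 h, DMSO control. Cells scraped into 37 °C lysis buffer (100 mM PIPES pH 6.9, 5 mM MgCl2, 1 mM EGTA, 30% glycerol, detergents, 2 mM GTP, protease inhibitors) and spun at 100000g for 1 h at 37 °C. Pellet (polymer) and supernatant tubulin measured by anti-α-tubulin immunoblot with chemiluminescence. Polymer fraction expressed as % of DMSO control; mean ± S.D. of three experiments, two-tailed t test.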
# [2] = system: U-251; assay: Induction of methuosis in human U251 cells assessed as small cytoplasmic vacuolization and extensive blebbing of the plasma membrane at 2.5 uM after 4 hrs by phase contrast microscopy
# [3] = system: U-251; assay: Growth inhibition of human U251 cells at 10 uM after 24 hrs sulphorhodomine B colorimetric assay; assay type: functional, cell-based
# [4] = biological target: T1, Tubulin (Homo sapiens); assay: Inhibition of tubulin polymerization in human U251 cells at 3 uM after 4 hrs by immunoblot analysis; assay type: cell-based; conditions: U-251; how it was run: as §1
# [5] = system: U-251; assay: Induction of methuosis in human U251 cells assessed as cytoplasmic vacuolization at 2.5 uM within 4 hrs by phase contrast microscopy; assay type: functional, cell-based
# How it was run: (§2)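 Live U251 cells seeded at 10^5 per 35 mm dish; fresh medium with compound added after 1 day, DMSO vehicle control. Phase-contrast images taken at set intervals after drug addition (4 h to 48 h). Vacuolization, blebbing, rounding and detachment scored by eye.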
# [6] = system: U-251; assay: Induction of methuosis in human U251 cells assessed as cytoplasmic vacuolization at 2.5 uM up to 48 hrs by phase contrast microscopy; assay type: functional, cell-based; how it was run: as §2
SMILES,inhibition [1],growth inhibition (GI) [3],inhibition [4],further results
CCCOc1ccc2[nH]c(C)c(/C=C/C(=O)c3ccncc3)c2c1,inactive,,,
COc1ccc2[nH]c(C(=O)O)c(/C=C/C(=O)c3ccncc3)c2c1,,inactive,,Activity [2]: Active
COc1ccc2[nH]c(C)c(/C=C/C(=O)c3ccncc3)c2c1,inactive,,,
COc1ccc2[nH]c(C(F)(F)F)c(/C=C/C(=O)c3ccncc3)c2c1,inactive,,Active,
CCCOC(=O)c1[nH]c2ccc(OC)cc2c1/C=C/C(=O)c1ccncc1,inactive,,Active,
Cc1[nH]c2ccc(N)cc2c1/C=C/C(=O)c1ccncc1,,inactive,,Activity [5]: inactive
NCc1ccc2[nH]cc(/C=C/C(=O)c3ccncc3)c2c1,,inactive,,Activity [6]: inactive
CCOC(=O)c1[nH]c2ccc(OC)cc2c1/C=C/C(=O)c1ccncc1,inactive,,Active,
CCCCOc1ccc2[nH]c(C)c(/C=C/C(=O)c3ccncc3)c2c1,,inactive,,Activity [6]: Active
